Experimental data: ChEMBL document CHEMBL3739379, “Anti-Candida activity and cytotoxicity of a large library of new N-substituted-1,3-thiazolidin-4-one derivatives” (Eur J Med Chem, 2016)
Values after ≈ are worked out from the molar mass of the structure shown.

system: Staphylococcus aureus; assay: Antibacterial activity against Staphylococcus aureus after 18 to 22 hrs by broth microdilution method; assay type: functional; conditions: not given
Outline: (§1)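 Broth microdilution per NCCLS in Mueller-Hinton II broth; isolates subcultured for purity. Compounds dissolved in DMSO, serial dilutions 256 to 0.5 µg/mL; inoculum 10^5/mL. Controls: organism without compound, medium only. Incubation 18 to 22 h at 35 °C. MIC is the lowest concentration giving complete growth inhibition, read by unaided eye.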

Structure (SMILES) | MIC [µg/mL]
O=C1CS/C(=N\N=C\c2ccc3c(c2)OCO3)N1Cc1cccc2ccccc12 | > 256
CC(C)=N/N=C1\SCC(=O)N1Cc1cccc2ccccc12 | > 256
C/C(=N\N=C1/SCC(=O)N1CN1C(=O)c2ccccc2C1=O)c1ccco1 | > 256
O=C1c2ccccc2C(=O)N1CN1C(=O)CS/C1=N\N=C1CCCC1 | > 256
O=C1CS/C(=N\N=C\c2cccnc2)N1Cc1cccc2ccccc12 | > 256

system: Staphylococcus warneri; assay: Antibacterial activity against Staphylococcus warneri after 18 to 22 hrs by broth microdilution method; assay type: functional; conditions: not given; outline: as §1

Structure (SMILES) | MIC [µg/mL]
O=C1CS/C(=N\N=C\c2ccc3c(c2)OCO3)N1Cc1cccc2ccccc12 | > 256
CC(C)=N/N=C1\SCC(=O)N1Cc1cccc2ccccc12 | > 256
C/C(=N\N=C1/SCC(=O)N1CN1C(=O)c2ccccc2C1=O)c1ccco1 | > 256
O=C1c2ccccc2C(=O)N1CN1C(=O)CS/C1=N\N=C1CCCC1 | > 256
O=C1CS/C(=N\N=C\c2cccnc2)N1Cc1cccc2ccccc12 | > 256

system: Enterococcus faecalis; assay: Antibacterial activity against […] faecalis after 18 to 22 hrs by broth microdilution method; assay type: functional; conditions: not given; outline: as §1

Structure (SMILES) | MIC [µg/mL]
O=C1CS/C(=N\N=C\c2ccc3c(c2)OCO3)N1Cc1cccc2ccccc12 | > 256
CC(C)=N/N=C1\SCC(=O)N1Cc1cccc2ccccc12 | > 256
C/C(=N\N=C1/SCC(=O)N1CN1C(=O)c2ccccc2C1=O)c1ccco1 | > 256
O=C1c2ccccc2C(=O)N1CN1C(=O)CS/C1=N\N=C1CCCC1 | > 256
O=C1CS/C(=N\N=C\c2cccnc2)N1Cc1cccc2ccccc12 | > 256

system: Staphylococcus haemolyticus; assay: Antibacterial activity against Staphylococcus haemolyticus after 18 to 22 hrs by broth microdilution method; assay type: functional; conditions: not given; outline: as §1

Structure (SMILES) | MIC [µg/mL]
O=C1CS/C(=N\N=C\c2ccc3c(c2)OCO3)N1Cc1cccc2ccccc12 | > 256
CC(C)=N/N=C1\SCC(=O)N1Cc1cccc2ccccc12 | > 256
C/C(=N\N=C1/SCC(=O)N1CN1C(=O)c2ccccc2C1=O)c1ccco1 | > 256
O=C1c2ccccc2C(=O)N1CN1C(=O)CS/C1=N\N=C1CCCC1 | > 256
O=C1CS/C(=N\N=C\c2cccnc2)N1Cc1cccc2ccccc12 | > 256

system: Escherichia coli; assay: Antibacterial activity against Escherichia coli at after 18 to 22 hrs by broth microdilution method; assay type: functional; conditions: not given; outline: as §1

Structure (SMILES) | MIC [µg/mL]
O=C1CS/C(=N\N=C\c2ccc3c(c2)OCO3)N1Cc1cccc2ccccc12 | > 256
CC(C)=N/N=C1\SCC(=O)N1Cc1cccc2ccccc12 | > 256
C/C(=N\N=C1/SCC(=O)N1CN1C(=O)c2ccccc2C1=O)c1ccco1 | > 256
O=C1c2ccccc2C(=O)N1CN1C(=O)CS/C1=N\N=C1CCCC1 | > 256
O=C1CS/C(=N\N=C\c2cccnc2)N1Cc1cccc2ccccc12 | > 256

system: Proteus mirabilis; assay: Antibacterial activity against Proteus mirabilis after 18 to 22 hrs by broth microdilution method; assay type: functional; conditions: not given; outline: as §1

Structure (SMILES) | MIC [µg/mL]
O=C1CS/C(=N\N=C\c2ccc3c(c2)OCO3)N1Cc1cccc2ccccc12 | > 256
CC(C)=N/N=C1\SCC(=O)N1Cc1cccc2ccccc12 | > 256
C/C(=N\N=C1/SCC(=O)N1CN1C(=O)c2ccccc2C1=O)c1ccco1 | > 256
O=C1c2ccccc2C(=O)N1CN1C(=O)CS/C1=N\N=C1CCCC1 | > 256
O=C1CS/C(=N\N=C\c2cccnc2)N1Cc1cccc2ccccc12 | > 256

system: Enterobacter sp.; assay: Antibacterial activity against Enterobacter sp. after 18 to 22 hrs by broth microdilution method; assay type: functional; conditions: not given; outline: as §1

Structure (SMILES) | MIC [µg/mL]
O=C1CS/C(=N\N=C\c2ccc3c(c2)OCO3)N1Cc1cccc2ccccc12 | > 256
CC(C)=N/N=C1\SCC(=O)N1Cc1cccc2ccccc12 | > 256
C/C(=N\N=C1/SCC(=O)N1CN1C(=O)c2ccccc2C1=O)c1ccco1 | > 256
O=C1c2ccccc2C(=O)N1CN1C(=O)CS/C1=N\N=C1CCCC1 | > 256
O=C1CS/C(=N\N=C\c2cccnc2)N1Cc1cccc2ccccc12 | > 256

system: Klebsiella oxytoca; assay: Antibacterial activity against Klebsiella oxytoca after 18 to 22 hrs by broth microdilution method; assay type: functional; conditions: not given; outline: as §1

Structure (SMILES) | MIC [µg/mL]
O=C1CS/C(=N\N=C\c2ccc3c(c2)OCO3)N1Cc1cccc2ccccc12 | > 256
CC(C)=N/N=C1\SCC(=O)N1Cc1cccc2ccccc12 | > 256
C/C(=N\N=C1/SCC(=O)N1CN1C(=O)c2ccccc2C1=O)c1ccco1 | > 256
O=C1c2ccccc2C(=O)N1CN1C(=O)CS/C1=N\N=C1CCCC1 | > 256
O=C1CS/C(=N\N=C\c2cccnc2)N1Cc1cccc2ccccc12 | > 256

system: Candida albicans; assay: Antifungal activity against Candida albicans clinical isolate after 24 hrs by sabouraud dextrose broth based microdilution method; assay type: functional; conditions: not given
Outline: (§2)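 Clinical isolates identified by conventional methods and subcultured for purity. Broth microdilution per NCCLS in Sabouraud dextrose broth; compounds dissolved in DMSO and serially diluted; inoculum 10^3/mL. Controls: fungi without compound, medium only. Incubated 24 h at 37 °C. MIC is the lowest concentration with complete growth inhibition by unaided eye. Values are geometric means over isolates per species.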

Structure (SMILES) | MIC [µg/mL]
O=C1CS/C(=N\N=C\c2ccc3c(c2)OCO3)N1Cc1cccc2ccccc12 | 8 (≈ 19.8 µM)
CC(C)=N/N=C1\SCC(=O)N1Cc1cccc2ccccc12 | 4 (≈ 12.8 µM)
C/C(=N\N=C1/SCC(=O)N1CN1C(=O)c2ccccc2C1=O)c1ccco1 | 256 (≈ 669 µM)
O=C1c2ccccc2C(=O)N1CN1C(=O)CS/C1=N\N=C1CCCC1 | 2 (≈ 5.61 µM)
O=C1CS/C(=N\N=C\c2cccnc2)N1Cc1cccc2ccccc12 | 4 (≈ 11.1 µM)

system: Nakaseomyces glabratus; assay: Antifungal activity against Candida glabrata clinical isolate after 24 hrs by sabouraud dextrose broth based microdilution method; assay type: functional; conditions: not given; outline: as §2

Structure (SMILES) | MIC [µg/mL]
O=C1CS/C(=N\N=C\c2ccc3c(c2)OCO3)N1Cc1cccc2ccccc12 | 4 (≈ 9.91 µM)
CC(C)=N/N=C1\SCC(=O)N1Cc1cccc2ccccc12 | 4 (≈ 12.8 µM)
C/C(=N\N=C1/SCC(=O)N1CN1C(=O)c2ccccc2C1=O)c1ccco1 | 16 (≈ 41.8 µM)
O=C1c2ccccc2C(=O)N1CN1C(=O)CS/C1=N\N=C1CCCC1 | 16 (≈ 44.9 µM)
O=C1CS/C(=N\N=C\c2cccnc2)N1Cc1cccc2ccccc12 | 8 (≈ 22.2 µM)

system: Candida tropicalis; assay: Antifungal activity against Candida tropicalis clinical isolate after 24 hrs by sabouraud dextrose broth based microdilution method; assay type: functional; conditions: not given; outline: as §2

Structure (SMILES) | MIC [µg/mL]
O=C1CS/C(=N\N=C\c2ccc3c(c2)OCO3)N1Cc1cccc2ccccc12 | 16 (≈ 39.7 µM)
CC(C)=N/N=C1\SCC(=O)N1Cc1cccc2ccccc12 | 2 (≈ 6.42 µM)
C/C(=N\N=C1/SCC(=O)N1CN1C(=O)c2ccccc2C1=O)c1ccco1 | 128 (≈ 335 µM)
O=C1c2ccccc2C(=O)N1CN1C(=O)CS/C1=N\N=C1CCCC1 | 8 (≈ 22.4 µM)
O=C1CS/C(=N\N=C\c2cccnc2)N1Cc1cccc2ccccc12 | 8 (≈ 22.2 µM)

system: Pichia kudriavzevii; assay: Antifungal activity against Candida krusei clinical isolate after 24 hrs by sabouraud dextrose broth based microdilution method; assay type: functional; conditions: not given; outline: as §2

Structure (SMILES) | MIC [µg/mL]
O=C1CS/C(=N\N=C\c2ccc3c(c2)OCO3)N1Cc1cccc2ccccc12 | 8 (≈ 19.8 µM)
CC(C)=N/N=C1\SCC(=O)N1Cc1cccc2ccccc12 | 2 (≈ 6.42 µM)
C/C(=N\N=C1/SCC(=O)N1CN1C(=O)c2ccccc2C1=O)c1ccco1 | 256 (≈ 669 µM)
O=C1c2ccccc2C(=O)N1CN1C(=O)CS/C1=N\N=C1CCCC1 | 16 (≈ 44.9 µM)
O=C1CS/C(=N\N=C\c2cccnc2)N1Cc1cccc2ccccc12 | 32 (≈ 88.8 µM)

system: Candida parapsilosis; assay: Antifungal activity against Candida parapsilosis clinical isolate after 24 hrs by sabouraud dextrose broth based microdilution method; assay type: functional; conditions: Lodderomyces parapsilosis; outline: as §2

Structure (SMILES) | MIC [µg/mL]
O=C1CS/C(=N\N=C\c2ccc3c(c2)OCO3)N1Cc1cccc2ccccc12 | 16 (≈ 39.7 µM)
CC(C)=N/N=C1\SCC(=O)N1Cc1cccc2ccccc12 | 2 (≈ 6.42 µM)
C/C(=N\N=C1/SCC(=O)N1CN1C(=O)c2ccccc2C1=O)c1ccco1 | 256 (≈ 669 µM)
O=C1c2ccccc2C(=O)N1CN1C(=O)CS/C1=N\N=C1CCCC1 | 64 (≈ 180 µM)
O=C1CS/C(=N\N=C\c2cccnc2)N1Cc1cccc2ccccc12 | 32 (≈ 88.8 µM)

system: [Candida] sake; assay: Antifungal activity against Candida sake clinical isolate after 24 hrs by sabouraud dextrose broth based microdilution method; assay type: functional; conditions: Fermentozyma sake; outline: as §2

Structure (SMILES) | MIC [µg/mL]
O=C1CS/C(=N\N=C\c2ccc3c(c2)OCO3)N1Cc1cccc2ccccc12 | 8 (≈ 19.8 µM)
CC(C)=N/N=C1\SCC(=O)N1Cc1cccc2ccccc12 | 2 (≈ 6.42 µM)
C/C(=N\N=C1/SCC(=O)N1CN1C(=O)c2ccccc2C1=O)c1ccco1 | 256 (≈ 669 µM)
O=C1c2ccccc2C(=O)N1CN1C(=O)CS/C1=N\N=C1CCCC1 | 256 (≈ 718 µM)
O=C1CS/C(=N\N=C\c2cccnc2)N1Cc1cccc2ccccc12 | 32 (≈ 88.8 µM)
